pEC50, pIC50: −log10 of the molar value.
Assays:
[1] = system: HeLa; test: Ratio of cytotoxicity for HeLa H1-JC.37 cells (IC50) to antiviral activity against HIV-1 (EC50); format: functional, Homo sapiens
How it was run: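 Ratio of cytotoxic IC50 to antiviral EC50 in HeLa H1-JC.37 cells (HeLa CD4 expressing CCR5). EC50 came from an HIV-1 focal infectivity assay: mAb 22-6 (1/800) immunostaining, foci counted at 30× to 100×, best-fit linear portion of % no-drug control foci versus concentration, at least three experiments. IC50 came from an MTS proliferation assay, same fitting, at least two experiments.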

[2] = system: HeLa; test: Antiviral activity against human immuno deficiency virus type 1 in HeLa H1-JC.37 cells; format: functional, cell-based
How it was run: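 HIV-1 focal infectivity assay in HeLa H1-JC.37 indicator cells (HeLa CD4 expressing human CCR5, naturally CXCR4). Foci immunostained with monoclonal antibody 22-6 at 1/800 and counted under a dissecting microscope at 30× to 100×. Plotted as percentage of no-drug control foci against inhibitor concentration; EC50 from best-fit line of linear portion; at least three separate experiments.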

[3] = target: T1, Human immunodeficiency virus type 1 integrase (Human immunodeficiency virus 1, UniProt Q7ZJM1); test: Inhibitory concentration against integration of HIV-1 Integrase
T1 sequence (Q7ZJM1 whole entry): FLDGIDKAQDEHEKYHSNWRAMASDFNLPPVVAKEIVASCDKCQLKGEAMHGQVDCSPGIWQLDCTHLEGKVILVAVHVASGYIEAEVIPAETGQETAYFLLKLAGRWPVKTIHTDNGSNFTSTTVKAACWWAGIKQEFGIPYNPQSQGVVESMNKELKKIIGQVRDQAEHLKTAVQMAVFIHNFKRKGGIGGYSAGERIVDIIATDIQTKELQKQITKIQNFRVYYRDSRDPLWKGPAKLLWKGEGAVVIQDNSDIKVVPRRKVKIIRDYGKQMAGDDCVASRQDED

[4] = target: T1, Human immunodeficiency virus type 1 integrase; test: Inhibitory concentration against 3'processing of HIV-1 Integrase
[5] = system: HeLa; test: Cytotoxicity for HeLa H1-JC.37 cells using MTS assay; format: functional, cell-based; settings: Homo sapiens
How it was run: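 HeLa H1-JC.37 cell proliferation measured by MTS assay under manufacturer's recommended conditions. Data plotted as percentage of no-drug control against inhibitor concentration; IC50 for 50% inhibition of proliferation taken from best-fit line of linear portion of plot; at least two separate experiments.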

| Structure (SMILES) | pEC50 [2] | pIC50 [3] | pIC50 [4] | Selectivity index [1] | pIC50 [5] |
| --- | --- | --- | --- | --- | --- |
| O=S(=O)(/C=C/c1cc(O)c(O)c(O)c1)CS(=O)(=O)/C=C/c1cc(O)c(O)c(O)c1 | 6.52 | 6.05 | 5.74 | 563 | 3.77 |
| COc1cc(/C=C/S(=O)(=O)CS(=O)(=O)/C=C/c2ccc(C(C)=O)c(OC)c2)ccc1C(C)=O |  | < 3.00 | < 3.00 |  |  |
| O=C(O)C(=O)CC(=O)c1cc(OCc2ccccc2)cc(OCc2ccccc2)c1 | 6.11 |  | < 3.00 |  |  |
| O=S(=O)(/C=C/c1ccc(OCc2ccccc2)c(OCc2ccccc2)c1)CS(=O)(=O)/C=C/c1ccc(OCc2ccccc2)c(OCc2ccccc2)c1 |  | 3.15 | 3.15 |  |  |

Second part, led by results:

| pEC50 [2] | pIC50 [3] | pIC50 [4] | Structure (SMILES) | Selectivity index [1] | pIC50 [5] |
| --- | --- | --- | --- | --- | --- |
| 5.89 | 4.30 | 4.30 | COc1cc(/C=C/S(=O)(=O)CS(=O)(=O)/C=C/c2cc(O)c(O)c(OC)c2)cc(O)c1O | 22 | 4.54 |
| 5.62 | 5.30 | 5.40 | O=S(=O)(/C=C/c1ccc(O)c(O)c1)CS(=O)(=O)/C=C/c1ccc(O)c(O)c1 | 78 | 3.73 |
| 5.35 | 4.10 | 4.10 | COc1cc(/C=C/S(=O)(=O)CS(=O)(=O)/C=C/c2ccccc2)cc(O)c1O | 4.3 | 4.72 |
